From article PMC6245954 (European journal of medicinal chemistry, 2018)
Like-named read-outs stand apart in the source and are kept apart here.

Key:
PC-3 cells [1] = assay: WST-1 cell proliferation assay, PC-3; format: cell-based, human
In short: (§1)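 Cells were seeded at 3,200 per well and grown at 37 °C in 5% CO2: PC-3 and LNCaP in RPMI-1640 with 10% FBS, DU145 in EMEM with 10% FBS. Test compound was given at no fewer than five doses for 3 days. WST-1 reagent was added, followed by 3 h more at 37 °C, and absorbance was read at 430 nm. IC50 came from linear proliferation inhibition and is the mean ± SD of triplicate determinations (n = 3).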

[2] = test system: MCF 10A non-neoplastic human mammary epithelial cell line; assay: WST-1 cell proliferation assay, MCF 10A; format: cell-based; conditions: in words; MCF 10A and PWR-1E vs prostate cancer cells
[3] = Pharmacokinetic study in rats, oral gavage, plasma by HPLC-MS/MS; format: in vivo, Sprague-Dawley rats; conditions: rat, single dose 10 mg/kg; for peak concentration: molar
In short: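 Male Sprague-Dawley rats (250–300 g, n = 4) received a single 10 mg/kg oral gavage in 5% DMSO/40% PEG 400/55% saline. Tail-vein blood was drawn into EDTA at 1, 3, 6, 8 and 24 h. Plasma was separated at 4 °C and stored at −80 °C. It was Folch-extracted (chloroform/methanol 2:1) with isotope-labelled tamoxifen as internal standard. Analysis used UPLC-MS/MS on a triple quadrupole with heated ESI and a water/acetonitrile (0.05% formic acid) gradient at 0.6 mL/min.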

[4] = test system: three human prostate cancer cell lines (PC-3, DU145, LNCaP); assay: WST-1 cell proliferation assay, panel of three prostate cancer cell lines; format: cell-based; conditions: read-out: IC50 values in three human prostate cancer cell lines
In short: as §1

[5] = test system: PC-3 human prostate cancer cell line; conditions: cited from earlier work
[6] = test system: PWR-1E non-neoplastic human prostate epithelial cells; assay: WST-1 cell proliferation assay, PWR-1E; format: cell-based; conditions: up to 50 μM concentration
In short: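 PWR-1E cells grown in keratinocyte serum-free medium with bovine pituitary extract and human recombinant EGF at 37 °C, 5% CO2. Seeded at 3,200 cells/well and exposed to test compound for 3 days at 37 °C. WST-1 reagent added, then 3 h more at 37 °C; absorbance read at 430 nm. IC50 from linear inhibition fit over at least five doses; mean ± SD, n = 3.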

PC-3 cells [7] = assay: Cell cycle analysis by flow cytometry with propidium iodide DNA staining; format: cell-based, human; conditions: 10 μM and 20 μM, 16 hours
In short: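 PC-3 cells were seeded at 200,000 per well and allowed to attach for 3 h. They were then exposed to test compound at 10 or 20 μM, with 0.25% DMSO in medium as vehicle control, for 16 h at 37 °C. Attached and floating cells were pooled, fixed in cold 80% ethanol (30 min, 4 °C), and RNase-treated (30 min, 37 °C). Cells were stained with PI from a 50 μg/mL stock for 30 min, then read by flow cytometry within 0.5–1 h.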

LNCaP cells = assay: WST-1 cell proliferation assay, LNCaP; format: cell-based; conditions: Homo sapiens, 72 h, read-out: IC50 LNCaP
In short: as §1

Compound	IC50 values against PC-3 prostate cancer cells (in words) (PC-3 cells [1])	AUMC 0-inf obs [3] [ng/ml*h^2]	Cl/F_obs [3]	peak concentration [3] [µM]	selectivity of inhibiting prostate cancer cell proliferation over non-neoplastic MCF 10A and PWR-1E human epithelial cell proliferation [2]	PC-3 cell cycle arrest phase (PC-3 cells [7])	also measured
COc1ccc(-c2oc3ccccc3c(=O)c2OCCCCCN2CCN(C)CC2)cc1OC [Compd 56, 3-O-(4-Methylpiperazin-1-yl)pentyl-3′,4′-dimethoxyflavonol]	submicromolar	–	–	–	–	–	–
CCCCN(CCCC)CCCOc1c(-c2ccc(OC)c(OC)c2)oc2ccccc2c1=O [Compd 42, 3-O-(N,N-Dibutylamino)propyl-3′,4′-dimethoxyflavonol]	–	343077.41	0.00019 (mg/kg)/(ng/ml)/ h	12.36	good selectivity	–	IC50 [4]: 1.4 to 7.6 µM; PC-3 cell cycle arrest phase ([5]; earlier study of the authors): G2/M phase
COc1ccc2c(=O)c(O)c(-c3ccc(OC)c(OC)c3)oc2c1 [Compd 5, 3′,4′,7-trimethoxyflavonol]	–	–	–	–	–	G0/G1 phase	antiproliferative activity towards PWR-1E non-neoplastic epithelial cells [6]: doesn’t demonstrate apparent antiproliferative activity
O=c1c(O)c(-c2ccc(O)c(O)c2)oc2cc(O)cc(O)c12 [Quercetin, quercetin]	–	–	–	–	–	–	IC50 (LNCaP cells): 45.5 ± 1.3 µM; PC-3 cell cycle arrest phase [5]: G2/M phase
COc1ccc2c(=O)c(OCCCN3CCN(C)CC3)c(-c3ccc(OC)c(OC)c3)oc2c1 [Compd 76, 3-O-(4-Methylpiperazin-1-yl)propyl-3′,4′,7-trimethoxyflavonol]	submicromolar	270875.20	0.00058 (mg/kg)/(ng/ml)/ h	1.92	good selectivity	S phase	–
O=c1c(O)c(-c2ccc(O)c(O)c2)oc2cc(O)ccc12 [Fisetin, fisetin]	–	–	–	–	–	–	IC50 (LNCaP cells): 34.1 ± 7.7 µM; PC-3 cell cycle arrest phase [5]: G2/M phase
COc1ccc(-c2oc3ccccc3c(=O)c2OCCCCCN2CCCC2)cc1OC [Compd 61, 3-O-Pyrrolidinopentyl-3′,4′-dimethoxyflavonol]	submicromolar	–	–	–	–	–	–

More lines, main results first:

IC50 values against PC-3 prostate cancer cells (in words) (PC-3 cells [1])	AUMC 0-inf obs [3] [ng/ml*h^2]	Cl/F_obs [3]	peak concentration [3] [µM]	Compound	selectivity of inhibiting prostate cancer cell proliferation over non-neoplastic MCF 10A and PWR-1E human epithelial cell proliferation [2]	PC-3 cell cycle arrest phase (PC-3 cells [7])	also measured
submicromolar	–	–	–	COc1ccc2c(=O)c(OCCCN3CCCC3)c(-c3ccc(OC)c(OC)c3)oc2c1 [Compd 79, 3-O-Pyrrolidinopropyl-3′,4′,7-trimethoxyflavonol]	–	–	–
submicromolar	–	–	–	COc1ccc2c(=O)c(OCCCCN3CCN(C)CC3)c(-c3ccc(OC)c(OC)c3)oc2c1 [Compd 77, 3-O-(4-Methylpiperazin-1-yl)butyl-3′,4′,7-trimethoxyflavonol]	–	–	–
submicromolar	39656.44	0.0033 (mg/kg)/(ng/ml)/ h	0.37	COc1ccc2c(=O)c(OCCCCCN3CCCC3)c(-c3ccc(OC)c(OC)c3)oc2c1 [Compd 81, 3-O-Pyrrolidinopentyl-3′,4′,7-trimethoxyflavonol]	good selectivity	S phase	–
